Experimental data from ChEMBL document CHEMBL1137668, “Activities of several classes of acyclic nucleoside phosphonates against camelpox virus replication in different cell culture models” (Antimicrob Agents Chemother, 2007).
Calls of active or inactive are those of the source. The calls are words filed in the database; no cut-off is given here.

What was measured:
Camelpox virus [1] = assay: Antiviral activity against Camelpox virus CML14 infected in human PHK assessed as inhibition of virus-induced cytopathic effect after 6 days by Giemsa staining; format: functional, organism-based; conditions: CML14, 144 h
Camelpox virus [2] = assay: Antiviral activity against Camelpox virus CML1 infected in human PHK raft culture assessed as inhibition of virus-induced cytopathic effect at 7 uM treated after 7 days postinfection; format: functional, organism-based
Camelpox virus [3] = assay: Antiviral activity against Camelpox virus CML1 infected in HEL299 cells assessed as inhibition of virus-induced cytopathic effect after 6 days by Giemsa staining; format: functional, organism-based; conditions: CML1, HEL 299, 144 h
Camelpox virus [4] = assay: Antiviral activity against Camelpox virus CML14 infected in human PHK assessed as suppression of viral replication at 73 uM after 6 days postinfection by virus yield reduction assay; format: functional, organism-based
Camelpox virus [5] = assay: Antiviral activity against Camelpox virus CML1 infected in differentiated human PHK raft culture assessed as reduction in viral titer determined in HEL299 cells treated after 7 days postinfection by virus yield reduction assay; format: functional; conditions: CML1, HEL 299, 168 h
[6] = Selectivity index, ratio of CC50 for HEL299 cells to EC50 for Camelpox virus CML1 infected in HEL299 cells; format: toxicity, cell-based, HEL 299; conditions: human, HEL299 cells; read-out: Ratio CC50/IC50
Camelpox virus [7] = assay: Antiviral activity against Camelpox virus CML14 infected in HEL299 cells assessed as inhibition of virus-induced cytopathic effect after 6 days by Giemsa staining; format: functional, organism-based; conditions: CML14, HEL 299, 144 h
[8] = Selectivity index, ratio of CC50 for HEL299 cells to EC50 for Camelpox virus CML14 infected in HEL299 cells; format: toxicity, cell-based, HEL 299; conditions: human, HEL299 cells; read-out: Ratio CC50/IC50
Camelpox virus [9] = assay: Antiviral activity against Camelpox virus CML14 infected in HEL299 cells assessed as reduction in viral titer after 6 days postinfection by virus yield reduction assay; format: functional; conditions: for Activity: HEL 299; for EC99: CML14, HEL 299, 144 h
[10] = Cytotoxicity against human PHK after 4 days by Z1 Coulter counting analysis; conditions: PHK cells
Method in brief: (§1)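 Cell growth inhibition: HEL cells were seeded at 3.5 × 10³ per well and PHKs at 5 × 10³ per well. Serial dilutions were added in duplicate after 1 day (HEL) or 3 days (PHK). After 4 days with compound, cells were trypsinized and counted with a Coulter counter (8 μm lower limit). CC50 is the concentration reducing growth by 50%, mean ± SD of at least two experiments.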

[11] = Cytotoxicity against differentiated epithelium of human PHK raft culture at 5 ug/ml after 4 days by Z1 Coulter counting analysis; conditions: 96 h
[12] = Selectivity index, ratio of CC50 for human PHK to EC50 for Camelpox virus CML1 infected in human PHK
[13] = Cytotoxicity against HEL299 cells after 4 days by Z1 Coulter counting analysis; format: cell-based, HEL 299; conditions: human, HEL299 cells; method in brief: as §1
Camelpox virus [14] = assay: Antiviral activity against Camelpox virus CML1 infected in human PHK assessed as reduction in viral titer after 6 days postinfection by virus yield reduction assay; format: functional; conditions: for EC99: CML1, 144 h
Camelpox virus [15] = assay: Antiviral activity against Camelpox virus CML14 infected in human PHK assessed as reduction in viral titer after 6 days postinfection by virus yield reduction assay; format: functional; conditions: for EC99: CML14, 144 h
Camelpox virus [16] = assay: Antiviral activity against Camelpox virus CML1 infected in human PHK epithelial raft culture assessed as inhibition of virus-induced cytopathic effect at 1.8 uM after 7 days postinfection; format: functional, organism-based
Camelpox virus [17] = assay: Antiviral activity against Camelpox virus CML1 infected in human PHK assessed as inhibition of virus-induced cytopathic effect after 6 days by Giemsa staining; format: functional, organism-based; conditions: CML1, 144 h
Camelpox virus [18] = assay: Antiviral activity against Camelpox virus CML1 infected in human PHK assessed as suppression of viral replication at 73 uM after 6 days postinfection by virus yield reduction assay; format: functional, organism-based
[19] = Selectivity index, ratio of CC50 for human PHK to EC50 for Camelpox virus CML14 infected in human PHK
Camelpox virus [20] = assay: Antiviral activity against Camelpox virus CML14 infected in HEL299 cells assessed as suppression of viral replication at 73 uM after 6 days postinfection by virus yield reduction assay; format: functional, organism-based; conditions: HEL 299
Camelpox virus [21] = assay: Antiviral activity against Camelpox virus CML1 infected in human PHK raft culture assessed as inhibition of virus-induced cytopathic effect at 18 uM treated after 7 days postinfection; format: functional, organism-based
Camelpox virus [22] = assay: Antiviral activity against Camelpox virus CML1 infected in HEL299 cells assessed as suppression of viral replication at 73 uM after 6 days postinfection by virus yield reduction assay; format: functional, organism-based; conditions: HEL 299
Camelpox virus [23] = assay: Antiviral activity against Camelpox virus CML1 infected in HEL299 cells assessed as reduction in viral titer after 6 days postinfection by virus yield reduction assay; format: functional; conditions: for Activity: HEL 299; for EC99: CML1, HEL 299, 144 h
Camelpox virus [24] = assay: Antiviral activity against Camelpox virus CML1 infected in differentiated human PHK raft culture assessed as inhibition of viral replication at 6 uM treated after 7 days postinfection by virus yield reduction assay; format: functional, organism-based
Camelpox virus [25] = assay: Antiviral activity against Camelpox virus CML1-induced cytopathic effect in human PHK raft culture assessed as full protection of differentiated epithelium at 164uM treated after 7 days postinfection; format: functional, organism-based
Camelpox virus [26] = assay: Antiviral activity against Camelpox virus CML1-induced cytopathic effect in human PHK raft culture assessed as full protection of differentiated epithelium at 65 uM treated after 7 days postinfection; format: functional, organism-based
[27] = Cytotoxicity against differentiated epithelium of human PHK raft culture at 76 uM after 4 days by Z1 Coulter counting analysis; conditions: 96 h
Camelpox virus [28] = assay: Antiviral activity against Camelpox virus CML1 infected in human PHK raft culture assessed as complete protection of differentiated cells against viral replication at 72 uM after 7 days postinfection; format: functional, organism-based
Camelpox virus [29] = assay: Antiviral activity against Camelpox virus CML14 infected in human PHK assessed as inhibition of viral replication at 5 to 13 uM after 6 days postinfection by virus yield reduction assay; format: functional; parameters: scale not given: the % may be the effect or the level left
Camelpox virus [30] = assay: Antiviral activity against Camelpox virus CML14 infected in HEL299 cells assessed as inhibition of viral replication at 5 to 13 uM after 6 days postinfection by virus yield reduction assay; format: functional, HEL 299; parameters: scale not given: the % may be the effect or the level left
Camelpox virus [31] = assay: Antiviral activity against Camelpox virus CML1 infected in HEL299 cells assessed as inhibition of viral replication at 5 to 13 uM after 6 days postinfection by virus yield reduction assay; format: functional, HEL 299; parameters: scale not given: the % may be the effect or the level left
Camelpox virus [32] = assay: Antiviral activity against Camelpox virus CML1 infected in human PHK assessed as inhibition of viral replication at 5 to 13 uM after 6 days postinfection by virus yield reduction assay; format: functional; parameters: scale not given: the % may be the effect or the level left

Structure (SMILES) | EC50 (Camelpox virus [1]) [µM] | EC50 (Camelpox virus [3]) [µM] | EC99 (Camelpox virus [5]) [µM] | selectivity ratio [6] | EC50 (Camelpox virus [7]) [µM] | selectivity ratio [8] | Activity (Camelpox virus [9]) | CC50 at 96 h [10] [µM] | Ratio CC50/IC50 [12] | CC50 at 96 h [13] [µM] | Activity (Camelpox virus [14]) | Activity (Camelpox virus [15]) | EC50 (Camelpox virus [17]) [µM] | Ratio CC50/IC50 [19] | Activity (Camelpox virus [23]) | EC99 (Camelpox virus [9]) [µM] | EC99 (Camelpox virus [15]) [µM] | EC99 (Camelpox virus [14]) [µM] | EC99 (Camelpox virus [23]) [µM] | further results
Nc1ncn(C[C@@H](CO)OCP(=O)(O)O)c(=O)n1 | 9.7 | 12.3 | 16 | 45 | 12 | 46 | Dose-dependent effect | 71 | 5 | 550 | Dose-dependent effect | Dose-dependent effect | 14.8 | 7 | Dose-dependent effect |  |  |  |  | Activity (Camelpox virus [2]): inactive; Activity (Camelpox virus [4]): Active; Activity [11]: Toxic; Activity (Camelpox virus [16]): inactive; Activity (Camelpox virus [18]): Active; Activity (Camelpox virus [20]): Active; Activity (Camelpox virus [21]): inactive; Activity (Camelpox virus [22]): Active
Nc1nc(N)c2ncn(C[C@@H](CO)OCP(=O)(O)O)c2n1 | 1.2 | 0.2 |  | 249 | 0.6 | 70 | Dose-dependent effect | 2 | 2 | 45 | Dose-dependent effect | Dose-dependent effect | 0.8 | 1 | Dose-dependent effect | 1 | 2 |  |  | Activity (Camelpox virus [24]): Active
Nc1ncnc2c1ncn2C[C@@H](CO)OCP(=O)(O)O | 1.4 | 0.5 |  | 66 | 0.5 | 60 | Dose-dependent effect | 1 | 1 | 32 | Dose-dependent effect | Dose-dependent effect | 1 | 1 | Dose-dependent effect | 1 | 2 |  |  | 
Nc1ccn(C[C@H]2COP(=O)(O)CO2)c(=O)n1 [CYCLIC CIDOFOVIR] | 9.1 | 6.1 | 38 | 55 | 8.8 | 38 | Dose-dependent effect | 17 | 2 | 335 | Dose-dependent effect | Dose-dependent effect | 7.2 | 2 | Dose-dependent effect |  |  | 59 | 64 | Activity (Camelpox virus [25]): Active
Nc1ccn(C[C@@H](CO)OCP(=O)(O)O)c(=O)n1.O.O [CIDOFOVIR] | 8.8 | 8.2 | 6 | 23 | 6.6 | 29 | Dose-dependent effect | 7 | 1 | 192 | Dose-dependent effect | Dose-dependent effect | 5.3 | 1 | Dose-dependent effect |  |  | 16 | 58 | Activity (Camelpox virus [26]): Active
Nc1ncnc(=O)n1C[C@H]1COP(=O)(O)CO1 | 14.8 | 4.3 | 67 | 33 | 3 | 48 | Dose-dependent effect | 34 | 2 | 143 | Dose-dependent effect | Dose-dependent effect | 18 | 2 | Dose-dependent effect |  |  |  |  | Activity (Camelpox virus [4]): Active; Activity [27]: Non-toxic; Activity (Camelpox virus [18]): Active; Activity (Camelpox virus [20]): Active; Activity (Camelpox virus [22]): Active; Activity (Camelpox virus [28]): Active
Nc1ncnc2c1ncn2C[C@H]1COP(=O)(O)CO1 | 3.1 | 0.2 |  | 393 | 0.1 | 441 | Dose-dependent effect | 3 | 2 | 63 | Dose-dependent effect | Dose-dependent effect | 1.6 | 1 | Dose-dependent effect | 2 | 6 |  | 3 | 
C[C@H](COC1=CC(N)N(O)C(N)=N1)OCP(=O)(O)O (some centres not stated) | 4.6 | 1.6 | 5 | 99 | 2 | 82 | Dose-dependent effect | 5 | 1 | 162 | Dose-dependent effect | Dose-dependent effect | 3.9 | 1 | Dose-dependent effect | 9.5 | 9.5 | 9.5 | 9.5 | 
Nc1nccc2c1ncn2C[C@@H](CO)OCP(=O)(O)O | 2.1 | 1.5 |  | 20 | 1.7 | 18 | Dose-dependent effect | 0.3 | 0.1 | 30 | Dose-dependent effect | Dose-dependent effect | 3.1 | 0.1 | Dose-dependent effect |  |  |  |  | Activity (Camelpox virus [29]): 99%; Activity (Camelpox virus [30]): 99%; Activity (Camelpox virus [31]): 99%; Activity (Camelpox virus [32]): 99%
